Our source for the Time, Sleeping time and RRT values is ChEMBL document CHEMBL1133659, “3,4-dihydro-2(1H)-quinolinone as a novel antidepressant drug: synthesis and pharmacology of 1-[3-[4-(3-chlorophenyl)-1-piperazinyl]propyl]-3,4- dihydro-5-methoxy-2(1H)-quinolinone and its derivatives” (J Med Chem, 2000).

Where “and” joins values, the source holds several entries; their conditions need not be identical. Equal entries are not always repeated.

Common to all, as to assay type: functional
In experiment [1] the test system is Mus musculus. Put plainly: Effect on Immobility Time in the Forced-Swimming Test in Mice at the dose of 0 mg/kg po. In outline:
(§1)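 Mice, 8 per group. Dosing was oral, either as a single dose 1 h before testing on day 2 or repeated once daily for 4 days. Each mouse swam 6 min in a cylinder with 6 cm of water at 22-23 °C, and immobility was scored over the last 4 min. Results are mean ± SE seconds and % of control, analysed by one-way ANOVA with Dunnett's test.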

For experiment [2], the species on record is Mus musculus. The experiment can be described thus: Effect on the sleeping time of mice before halothane load (control group). In outline:
(§2)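 Groups of 10 mice received compound orally 1 h before testing, at 100 mg/kg unless another dose is noted. Vehicle was 0.5% gum arabic in 0.9% saline, and controls received vehicle alone. Mice were exposed to 4% halothane in air at 2 L/min. Sleeping time ran from loss to recovery of righting reflex (mean ± SE s), expressed as % of control. Two-tailed t-test was used.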

The species entered for experiment [3] is Mus musculus. The experiment can be described thus: Effect on recovery time for coma induced in mice by cerebral concussion (treated group). In outline:
(§3)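 Groups of 10 mice received compound orally 1 h before head concussion, at 100 mg/kg unless another dose is noted. Vehicle was 0.5% gum arabic in saline, and controls received vehicle alone. The read-out was time to reappearance of the righting reflex (mean ± SE s), expressed as % of control. Two-tailed t-test was used.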

For experiment [4], the system named is Mus musculus. The experiment can be described thus: Effect on the sleeping time of mice anesthetized with halothane (treated group) (30 mg/kg). In outline:
as §2

The test system of experiment [5] is Mus musculus. The experiment can be described thus: Effect on Immobility Time in the Forced-Swimming Test in Mice at the dose of 1 mg/kg po. In outline: as §1
The test system of experiment [6] is Mus musculus. Put plainly: Effect on Immobility Time in the Forced-Swimming Test in Mice at the dose of 10 mg/kg po. In outline: as §1
Experiment [7] is filed under the species Mus musculus. The experiment can be described thus: Effect on recovery time for coma induced in mice by cerebral concussion (control group). In outline: as §3
Experiment [8] concerns Mus musculus. Put plainly: Effect on the time required for recovery from coma induced in mice by cerebral concussion at the dose of 10 mg/kg po. In outline:
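In the concussion-coma test in mice (n = 10), compound was given orally 1 h before concussion, and antagonists were pre-dosed 15 min to 1 h before the test compound. The read-out was time to recovery of the righting reflex as % of control. Statistics were two-tailed t-test versus control and one-way ANOVA with Dunnett's test versus the treated group.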

Experiment [9] has as its system Mus musculus. The experiment can be described thus: Effect on Immobility Time in the Forced-Swimming Test in Mice at the dose of 10 mg/kg po for repeated administration. In outline:
as §1

The subject of experiment [10] is Mus musculus. The experiment can be described thus: Effect on Immobility Time in the Forced-Swimming Test in Mice at the dose of 30 mg/kg po for single administration. In outline: as §1
Experiment [11] deals with Mus musculus. The experiment can be described thus: Effect on Immobility Time in the Forced-Swimming Test in Mice at the dose of 30 mg/kg po for repeated administration. In outline:
as §1

In experiment [12] the test system is Mus musculus. Put plainly: Effect on Immobility Time in the Forced-Swimming Test in Mice at the dose of 10 mg/kg po for single administration. In outline:
as §1

In experiment [13] the test system is Mus musculus. The experiment can be described thus: Effect on Immobility Time in the Forced-Swimming Test in Mice at the dose of 0 mg/kg po for repeated administration. In outline:
as §1

Experiment [14] relates to Mus musculus. Put plainly: Effect on Immobility Time in the Forced-Swimming Test in Mice at the dose of 0 mg/kg po for single administration. In outline: as §1

Regarding `COc1cccc2c1CCC(=O)N2CCCN1CCN(c2cccc(Cl)c2)CC1.CS(=O)(=O)O.O`, the values for the Time in the experiment on Mus musculus [1], in the experiment on Mus musculus [5] and in the experiment with Mus musculus [6] were 199 s, less than 140 s and less than 138 s, respectively. The values for the Sleeping time in the experiment filed under Mus musculus [2] and in the experiment on Mus musculus [4] were 613 s and less than 414 s, respectively. For the same molecule, the RRT in the experiment filed under Mus musculus [3] was less than 49 s; in the experiment listed under Mus musculus [7], 165 s.
Turning to `Cc1ccccc1NC(=N)Nc1ccccc1C`, the RRT in the experiment with Mus musculus [8] was <81 s and <210 s; in the experiment filed under Mus musculus [3], less than 101 s; in the experiment filed under Mus musculus [7], 153 s.
For `CN(C)CCCN1c2ccccc2CCc2ccccc21` [IMIPRAMINE], the Time in the experiment on Mus musculus [9] is given as 122 s; in the experiment with Mus musculus [10] it was 160 s; in the experiment on Mus musculus [11] it was less than 109 s; with Mus musculus [12], 158 s; in the experiment with Mus musculus [13], 178 s; in the experiment on Mus musculus [14], 198 s. Moreover, the values for the RRT in the experiment listed under Mus musculus [3] and in the experiment filed under Mus musculus [7] were 290 s and 177 s, respectively.
